In ChEMBL document CHEMBL1157767, “Phenylcinnamides as novel antimitotic agents” (J Med Chem, 2010):
Activity calls are given as the source filed them. No cut-off for these calls is given here.

How the values were obtained:
U-937 [1] = experiment: Cytotoxicity against human U937 cells after 72 hrs MTS assay; format: functional, cell-based; conditions: U-937, 72 h
How it was run: (§1)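 Cells in RPMI-1640/10% FBS seeded at 1 × 10⁵ (U-937, HL-60) or 1.5 × 10⁵ (HL-60/VCR) cells/mL with compound from DMSO series, 10 concentrations 100 μM to 5 nM, five replicates; 72 h at 37 °C. MTS/PMS added until vehicle OD ≈1.5, A490. Internal positive and DMSO controls; IC50 by four-parameter logistic fit; SD from ≥3 experiments, or mean of two.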

HeLa [2] = experiment: Cytotoxicity against human HeLa cells after 72 hrs SRB assay; format: functional, cell-based
How it was run: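 HeLa cells (5 × 10⁴ cells/mL suspension) seeded with compound from DMSO dilution series, 10 concentrations 100 μM to 5 nM, five replicates each; 72 h at 37 °C, 5% CO₂. TCA fixation, sulforhodamine B staining, bound dye released in 10 mM Tris pH 10.5, A510. Plate positive and DMSO controls calibrate % death; IC50 from four-parameter logistic fit; SD from ≥3 experiments, or mean of two.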

[3] = Inhibition of tubulin polymerization at 100 uM by turbidimetry
Bos taurus = organism: Bos taurus; experiment: Inhibition of bovine brain tubulin polymerization at 10 uM by turbidimetry
HeLa [4] = experiment: Cell cycle arrest in human HeLa cells by accumulation of cells at G2/M phase at 25 uM after 9 hrs by M-phase fluorescence staining based flow cytometry; format: functional
How it was run: (§2)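 HeLa synchronized in G1/S by double thymidine block, released by washing and plated in fresh medium with test agent (25 μM or 100 nM) or DMSO vehicle for 9 h at 37 °C. Cells fixed in 3% formaldehyde-PBS, permeabilized in cold MeOH, stained with mouse anti-phospho(Ser10) histone H3 then Alexa-Fluor 488 secondary, RNase A-treated, propidium iodide DNA stain. Dual-laser flow cytometry; PI marks G2/M, phospho-H3 marks M-phase.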

HeLa [5] = experiment: Induction of mitotic arrest in human HeLa cells assessed as increase in number of cells with mitotic DNA by indirect immunofluorescence staining; format: functional, cell-based
U-937 [6] = experiment: Cell cycle arrest in human U937 cells by accumulation of cells at G2/M phase at 25 uM after 9 hrs by propidium iodide staining based flow cytometry; format: functional
HL-60 [7] = experiment: Cytotoxicity against vincristine-resistant human HL60 cells after 72 hrs MTS assay; format: functional, cell-based; conditions: HL-60, 72 h; how it was run: as §1
HeLa [8] = experiment: Induction of mitotic arrest in human HeLa cells assessed as disruption of microtubule assembly at 25 uM after 6 hrs fluorescence confocal microscopy; format: functional, cell-based
How it was run: (§3)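 HeLa on nitric acid-washed coverslips, treated at 70% confluency for 6 h with compound (25 μM) or DMSO (0.2% final). Glutaraldehyde fixation in BRB-80, Triton X-100 permeabilization, NaBH₄ reduction, goat-serum block, FITC anti-α-tubulin plus Alexa-Fluor 488 secondary, propidium iodide with RNase A; laser scanning confocal imaging, 63× oil objective.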

HL-60 [9] = experiment: Cytotoxicity against human HL60 cells after 72 hrs MTS assay; format: functional, cell-based; conditions: HL-60, 72 h; how it was run: as §1
HeLa [10] = experiment: Induction of mitotic arrest in human HeLa cells assessed as mitotic index by indirect immunofluorescence staining (Rvb=2.2%); format: functional
HeLa [11] = experiment: Cell cycle arrest in human HeLa cells by accumulation of cells at G2/M phase at 25 uM after 9 hrs by propidium iodide staining based flow cytometry; format: functional; conditions: in the assay text read “M phase” for “G2/M phase”; how it was run: as §2
HeLa [12] = experiment: Induction of mitotic arrest in human HeLa cells assessed as chromosomal condensation at 25 uM after 6 hrs fluorescence confocal microscopy; format: functional, cell-based; how it was run: as §3
HL-60 [13] = experiment: Selectivity ratio of IC50 for vincristine-resistant human HL60 cells to IC50 for human HL60 cells; format: functional
How it was run: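 Ratio of MTS-assay IC50 (72 h) in P-gp-overexpressing, vincristine/colchicine-resistant HL-60/VCR over IC50 in parental HL-60.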

HeLa [14] = experiment: Cell cycle arrest in human HeLa cells by accumulation of cells at G2 phase at 100 nM after 9 hrs by propidium iodide staining based flow cytometry; format: functional; how it was run: as §2
HeLa [15] = experiment: Cell cycle arrest in human HeLa cells by accumulation of cells at M phase at 100 nM after 9 hrs by propidium iodide staining based flow cytometry; format: functional; how it was run: as §2

Structure (SMILES)	IC50 (U-937 [1])	IC50 (HeLa [2])	other results
COc1cccc(/C=C/C(=O)Nc2cccc(OC)c2)c1	> 50 µM	> 50 µM	
CC(=O)O[C@H]1C(=O)[C@@]2(C)[C@H]([C@H](OC(=O)c3ccccc3)[C@]3(O)C[C@H](OC(=O)[C@H](O)[C@@H](NC(=O)c4ccccc4)c4ccccc4)C(C)=C1C3(C)C)[C@]1(OC(C)=O)CO[C@@H]1C[C@@H]2O			inhibition [3]: Active; inhibition (Bos taurus): inactive
COc1cccc(/C=C/C(=O)Nc2cc(C)cc(C)c2)c1	> 50 µM		
COc1cc(/C=C/C(=O)Nc2cc(OC)c(OC)c(OC)c2)cc(OC)c1OC	15.3 µM	> 50 µM	
COc1cccc(/C=C/C(=O)Nc2cc(OC)c(OC)c(OC)c2)c1	3 µM	11.3 µM	Activity (HeLa [4]): Active; Activity (HeLa [5]): Active; Activity (U-937 [6]): Active; IC50 (HL-60 [7]): 11.6 µM; inhibition [3]: Active; Activity (HeLa [8]): Active; IC50 (HL-60 [9]): 3.1 µM; Activity (HeLa [10]): 18.2%; Activity (HeLa [11]): 49%; Activity (HeLa [12]): Active; Ratio IC50 (HL-60 [13]): 3.74
C#CCOc1cccc(/C=C/C(=O)Nc2cc(OC)c(OC)c(OC)c2)c1	6 µM	2 µM	
COc1ccc(NC(=O)/C=C/c2cccc(OC)c2)cc1	18.1 µM		
COc1ccccc1/C=C/C(=O)Nc1ccccc1OC	> 50 µM	36.1 µM	
COc1cccc(/C=C/C(=O)Nc2cc(OC)cc(OC)c2)c1	> 50 µM		
COc1cc(NC(=O)/C=C/c2ccc(O)cc2)cc(OC)c1	> 50 µM	> 50 µM	
COc1ccc(NC(=O)/C=C/c2cc(OC)c(OC)c(OC)c2)cc1	22.4 µM	> 50 µM	
C=CCOc1cccc(/C=C/C(=O)Nc2cc(OC)c(OC)c(OC)c2)c1	13.3 µM	5.4 µM	
COc1cc(NC(=O)/C=C/c2cccc(OC(F)(F)F)c2)cc(OC)c1OC	13.2 µM	4.4 µM	IC50 (HL-60 [7]): 13.1 µM; IC50 (HL-60 [9]): 13.2 µM; Ratio IC50 (HL-60 [13]): 0.99
COc1ccccc1/C=C/C(=O)Nc1cc(OC)c(OC)c(OC)c1	5.1 µM	6.1 µM	
COc1cc(NC(=O)/C=C/c2ccccc2)cc(OC)c1OC	45 µM	> 50 µM	
COc1cc(NC(=O)/C=C/c2ccc(O)cc2)cc(OC)c1OC	32 µM	> 50 µM	
COc1cccc(/C=C/C(=O)Nc2c(C)cccc2C)c1	> 50 µM	> 50 µM	

Structure (SMILES)	IC50 (U-937 [1])	IC50 (HeLa [2])	other results
COc1cc2c(cc1O)CC[C@@H]1[C@@H]2CC[C@]2(C)[C@@H](O)CC[C@@H]12 [2-METHOXYESTRADIOL]			IC50 (HL-60 [7]): 0.9 µM; IC50 (HL-60 [9]): 3.4 µM; Ratio IC50 (HL-60 [13]): 0.26
COc1cccc(NC(=O)/C=C/c2cc(OC)c(OC)c(OC)c2)c1	> 50 µM		
COc1cccc(/C=C/C(=O)NCc2cc(OC)c(OC)c(OC)c2)c1	> 50 µM	> 50 µM	
COc1cccc(CCC(=O)Nc2cc(OC)c(OC)c(OC)c2)c1		> 50 µM	
COC(=O)/C=C/c1cccc(OC)c1	> 50 µM	> 50 µM	
COc1cccc(CCC(=O)Nc2ccccc2OC)c1	> 50 µM	> 50 µM	
COc1cccc(/C=C/C(=O)Nc2ccc3c(c2)OCCO3)c1	15.9 µM	20.1 µM	
COc1cc(/C=C/C(=O)Nc2ccccc2)cc(OC)c1OC	> 50 µM	> 50 µM	
COc1ccccc1NC(=O)/C=C/c1cccc(OC(F)(F)F)c1	40.4 µM	9.8 µM	
COc1cc2c(c(OC)c1OC)-c1ccc(OC)c(=O)cc1[C@@H](NC(C)=O)CC2 [COLCHICINE]			IC50 (HL-60 [7]): > 100 µM; IC50 (HL-60 [9]): 0.053 µM; Activity (HeLa [14]): 37%; Activity (HeLa [15]): 59%; Ratio IC50 (HL-60 [13]): >1000
COc1cc(NC(=O)/C=C/c2cc(OC)c(OC)c(OC)c2)cc(OC)c1	9.7 µM	38.9 µM	
COc1cccc(/C=C/C(=O)Nc2ccccc2)c1	> 50 µM	> 50 µM	
COc1cc(NC(C)=O)cc(OC)c1OC	> 50 µM	> 50 µM	
COc1cc(NC(=O)/C=C/c2cccc(O)c2)cc(OC)c1OC	56.7 µM	18.7 µM	
COc1cccc(/C=C/C(=O)Nc2ccccc2OC)c1	> 50 µM		
COc1ccccc1NC(=O)/C=C/c1cc(OC)c(OC)c(OC)c1	> 50 µM	> 50 µM	
COc1cc(NC(=O)/C=C/c2cccc(OCc3ccccc3)c2)cc(OC)c1OC	1.8 µM	2.1 µM	IC50 (HL-60 [7]): 5.5 µM; Activity (HeLa [8]): Active; IC50 (HL-60 [9]): 5.6 µM; Ratio IC50 (HL-60 [13]): 0.98
